In ChEMBL document CHEMBL1143889, “N-Phenyl and N-phenylalkyl-maleimides acting against Candida spp.: time-to-kill, stability, interaction with maleamic acids” (2008):
Converted amounts (≈) assume the structure as drawn. The source made the active and inactive calls. The calls are words filed in the database; no cut-off is given here.

Experiments:
Candida albicans [1] = assay: Antifungal activity against Candida albicans C 130-2000 after 48 hrs by CLSI M27-A2 method; type: functional
In short: (§1)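 Broth microdilution per CLSI M27-A2 in RPMI-1640, with twofold dilutions giving final 250–0.98 µg/mL. The inoculum was modified to 1–5 × 10⁴ CFU/mL instead of 1–5 × 10³, with ketoconazole and amphotericin B as positive controls. MIC was the lowest concentration giving total growth inhibition, read visually. Strains were grown on Sabouraud-chloramphenicol agar for 24 h at 37 °C.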

Torulaspora delbrueckii = assay: Antifungal activity against Candida coliculosa C 122-2000 after 48 hrs by CLSI M27-A2 method; type: functional; in short: as §1
Candida albicans [2] = assay: Antifungal activity against Candida albicans C 128-2000 after 48 hrs by CLSI M27-A2 method; type: functional; in short: as §1
Candida albicans [3] = assay: Antifungal activity against Candida albicans C 126-2000 after 48 hrs by CLSI M27-A2 method; type: functional; in short: as §1
Candida tropicalis = assay: Antifungal activity against Candida tropicalis C 137-1997 after 48 hrs by CLSI M27-A2 method; type: functional; in short: as §1
Pichia kudriavzevii = assay: Antifungal activity against Candida krusei C 117-2000 after 48 hrs by CLSI M27-A2 method; type: functional; in short: as §1
Candida albicans [4] = assay: Antifungal activity against Candida albicans ATCC 10231 after 48 hrs by CLSI M27-A2 method; type: functional; conditions: ATCC 10231, 48 h; in short: as §1
Nakaseomyces glabratus = assay: Antifungal activity against Candida glabrata C 115-2000 after 48 hrs by CLSI M27-A2 method; type: functional; in short: as §1
Kluyveromyces marxianus = assay: Antifungal activity against Candida kefyr C 123-2000 after 48 hrs by CLSI M27-A2 method; type: functional; in short: as §1
Candida parapsilosis = assay: Antifungal activity against Candida parapsilosis C 124-2000 after 48 hrs by CLSI M27-A2 method; type: functional; conditions: Lodderomyces parapsilosis; in short: as §1
Clavispora lusitaniae = assay: Antifungal activity against Candida lusitaniae C 131-2000 after 48 hrs by CLSI M27-A2 method; type: functional; in short: as §1
Candida albicans [5] = assay: Antifungal activity against Candida albicans C 129-2000 after 48 hrs by CLSI M27-A2 method; type: functional; in short: as §1
Candida albicans [6] = assay: Antifungal activity against Candida albicans C 127-2000 after 48 hrs by CLSI M27-A2 method; type: functional; in short: as §1
Candida albicans [7] = assay: Antifungal activity against Candida albicans C 125-2000 after 48 hrs by CLSI M27-A2 method; type: functional; in short: as §1
Candida albicans [8] = assay: Antifungal activity against Candida albicans ATCC 10231 pre-incubated for 5 days analysed after 24 hrs by CLSI M27-A2 method; type: functional
In short: (§2)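 Twofold maleimide dilutions (1000–0.98 µg/mL) in complete M27-A2 medium without inoculum were held at 37 °C, with one plate row filled on each of 7 consecutive days to give 0–7 days of pre-incubation. All wells were then inoculated with C. albicans ATCC 10231 at 1–5 × 10⁴ CFU/mL and incubated for 24 h at 37 °C. MIC was read per row, in duplicate.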

Candida albicans [9] = assay: Antifungal activity against Candida albicans ATCC 10231 after 24 hrs by CLSI M27-A2 method; type: functional; conditions: ATCC 10231, 24 h; in short: as §1
Candida albicans [10] = assay: Antifungal activity against Candida albicans ATCC 10231 within 90 mins by time-to-kill study; type: functional, organism-based
In short: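 C. albicans ATCC 10231 (2–2.5 × 10⁴ CFU/mL) in 5 mL RPMI-1640 was exposed to 1× MFC of compound at 37 °C with agitation. 10 µL samples taken at 0, 30, 60, 90 and 120 min, and at 4, 8, 12 and 24 h, were plated on drug-free SDA and colonies counted after 24–48 h at 37 °C. Run in duplicate.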

Candida albicans [11] = assay: Antifungal activity against Candida albicans ATCC 10231 preincubated for 7 days analysed after 24 hrs by CLSI M27-A2 method; type: functional; in short: as §2
Candida albicans [12] = assay: Antifungal activity against Candida albicans ATCC 10231 pre-incubated for 3 days analysed after 24 hrs by CLSI M27-A2 method; type: functional; in short: as §2
Candida albicans [13] = assay: Antifungal activity against Candida albicans ATCC 10231 pre-incubated for 6 days analysed after 24 hrs by CLSI M27-A2 method; type: functional; in short: as §2
Candida albicans [14] = assay: Antifungal activity against Candida albicans ATCC 10231 pre-incubated for 4 days analysed after 24 hrs by CLSI M27-A2 method; type: functional; in short: as §2
Candida albicans [15] = assay: Antifungal activity against Candida albicans ATCC 10231 pre-incubated for 2 days analysed after 24 hrs by CLSI M27-A2 method; type: functional; in short: as §2
Candida albicans [16] = assay: Antifungal activity against Candida albicans ATCC 10231 pre-incubated for 1 day analysed after 24 hrs by CLSI M27-A2 method; type: functional; in short: as §2

MIC (Candida albicans [1]) [µg/mL] | MIC (Torulaspora delbrueckii) [µg/mL] | MIC (Candida albicans [2]) [µg/mL] | MIC (Candida albicans [3]) [µg/mL] | MIC (Candida tropicalis) [µg/mL] | MIC (Pichia kudriavzevii) [µg/mL] | MIC (Candida albicans [4]) [µg/mL] | MIC (Nakaseomyces glabratus) [µg/mL] | MIC (Kluyveromyces marxianus) [µg/mL] | MIC (Candida parapsilosis) [µg/mL] | MIC (Clavispora lusitaniae) [µg/mL] | MIC (Candida albicans [5]) [µg/mL] | MIC (Candida albicans [6]) [µg/mL] | MIC (Candida albicans [7]) [µg/mL] | MIC (Candida albicans [8]) [µg/mL] | MIC (Candida albicans [9]) [µg/mL] | Structure (SMILES) | MFC (Candida albicans [1]) [µg/mL] | MFC (Torulaspora delbrueckii) [µg/mL] | Activity (Candida albicans [10]) | MFC (Candida albicans [2]) [µg/mL] | also measured
1.95 (≈ 8.5 µM) | 3.9 (≈ 17 µM) | 0.97 (≈ 4.23 µM) | 0.97 (≈ 4.23 µM) | 15.8 (≈ 68.7 µM) | 7.8 (≈ 34 µM) | 3.9 (≈ 17 µM) | 1.95 (≈ 8.5 µM) | 1.95 (≈ 8.5 µM) | 1.95 (≈ 8.5 µM) | 3.9 (≈ 17 µM) | 0.97 (≈ 4.23 µM) | 1.95 (≈ 8.5 µM) | 0.97 (≈ 4.23 µM) | 125 (≈ 545 µM) | 3.9 (≈ 17 µM) | O=C1C=CC(=O)N1CCCCc1ccccc1 | 3.9 (≈ 17 µM) | 3.9 (≈ 17 µM) | Active | 1.95 (≈ 8.5 µM) | MFC (Candida albicans [3]): 1.95 µg/mL (≈ 8.5 µM); MFC (Candida tropicalis): 32.2 µg/mL (≈ 141 µM); MIC (Candida albicans [11]): 1000 µg/mL (≈ 4360 µM); MFC (Pichia kudriavzevii): 15.8 µg/mL (≈ 68.7 µM); MFC (Candida albicans [4]): 7.8 µg/mL (≈ 34 µM); MFC (Nakaseomyces glabratus): 3.9 µg/mL (≈ 17 µM); MFC (Kluyveromyces marxianus): 7.81 µg/mL (≈ 34.1 µM); MIC (Candida albicans [12]): 15.8 µg/mL (≈ 68.7 µM); MFC (Candida parapsilosis): 7.8 µg/mL (≈ 34 µM); MIC (Candida albicans [13]): 250 µg/mL (≈ 1090 µM); MIC (Candida albicans [14]): 31.2 µg/mL (≈ 136 µM); MFC (Clavispora lusitaniae): 3.9 µg/mL (≈ 17 µM); MIC (Candida albicans [15]): 3.9 µg/mL (≈ 17 µM); MFC (Candida albicans [5]): 1.95 µg/mL (≈ 8.5 µM); MFC (Candida albicans [6]): 3.9 µg/mL (≈ 17 µM); MIC (Candida albicans [16]): 3.9 µg/mL (≈ 17 µM); MFC (Candida albicans [7]): 1.95 µg/mL (≈ 8.5 µM)
1.95 (≈ 9.69 µM) | 1.95 (≈ 9.69 µM) | 3.9 (≈ 19.4 µM) | 3.9 (≈ 19.4 µM) | 15.8 (≈ 78.3 µM) | 3.9 (≈ 19.4 µM) | 3.9 (≈ 19.4 µM) | 1.95 (≈ 9.69 µM) | 3.9 (≈ 19.4 µM) | 3.9 (≈ 19.4 µM) | 3.9 (≈ 19.4 µM) | 1.95 (≈ 9.69 µM) | 1.95 (≈ 9.69 µM) | 1.95 (≈ 9.69 µM) | 125 (≈ 621 µM) | 3.9 (≈ 19.4 µM) | O=C1C=CC(=O)N1CCc1ccccc1 | 1.95 (≈ 9.69 µM) | 7.81 (≈ 38.8 µM) | Active | 7.81 (≈ 38.8 µM) | MFC (Candida albicans [3]): 7.81 µg/mL (≈ 38.8 µM); MFC (Candida tropicalis): 32.2 µg/mL (≈ 160 µM); MIC (Candida albicans [11]): 500 µg/mL (≈ 2480 µM); MFC (Pichia kudriavzevii): 7.8 µg/mL (≈ 38.8 µM); MFC (Candida albicans [4]): 7.8 µg/mL (≈ 38.8 µM); MFC (Nakaseomyces glabratus): 3.9 µg/mL (≈ 19.4 µM); MFC (Kluyveromyces marxianus): 3.9 µg/mL (≈ 19.4 µM); MIC (Candida albicans [12]): 7.8 µg/mL (≈ 38.8 µM); MFC (Candida parapsilosis): 3.9 µg/mL (≈ 19.4 µM); MIC (Candida albicans [13]): 250 µg/mL (≈ 1240 µM); MIC (Candida albicans [14]): 31.2 µg/mL (≈ 155 µM); MFC (Clavispora lusitaniae): 7.8 µg/mL (≈ 38.8 µM); MIC (Candida albicans [15]): 7.8 µg/mL (≈ 38.8 µM); MFC (Candida albicans [5]): 1.95 µg/mL (≈ 9.69 µM); MFC (Candida albicans [6]): 3.9 µg/mL (≈ 19.4 µM); MIC (Candida albicans [16]): 3.9 µg/mL (≈ 19.4 µM); MFC (Candida albicans [7]): 1.95 µg/mL (≈ 9.69 µM)

Structure (SMILES) | MIC (Candida albicans [1]) [µg/mL] | MIC (Torulaspora delbrueckii) [µg/mL] | MIC (Candida albicans [2]) [µg/mL] | MIC (Candida albicans [3]) [µg/mL] | MIC (Candida tropicalis) [µg/mL] | MIC (Pichia kudriavzevii) [µg/mL] | MIC (Candida albicans [4]) [µg/mL] | MIC (Nakaseomyces glabratus) [µg/mL] | MIC (Kluyveromyces marxianus) [µg/mL] | MIC (Candida parapsilosis) [µg/mL] | MIC (Clavispora lusitaniae) [µg/mL] | MIC (Candida albicans [5]) [µg/mL] | MIC (Candida albicans [6]) [µg/mL] | MIC (Candida albicans [7]) [µg/mL] | MIC (Candida albicans [8]) [µg/mL] | MIC (Candida albicans [9]) [µg/mL] | MFC (Candida albicans [1]) [µg/mL] | MFC (Torulaspora delbrueckii) [µg/mL] | Activity (Candida albicans [10]) | MFC (Candida albicans [2]) [µg/mL] | also measured
CC(=O)N1CCN(c2ccc(OCC3COC(Cn4ccnc4)(c4ccc(Cl)cc4Cl)O3)cc2)CC1 (stereo not drawn) [KETOCONAZOLE] | 6.25 (≈ 11.8 µM) | 0.78 (≈ 1.47 µM) | 6.25 (≈ 11.8 µM) | 1.56 (≈ 2.94 µM) | 0.12 (≈ 0.226 µM) | 50 (≈ 94.1 µM) | 0.5 (≈ 0.941 µM) | 1.56 (≈ 2.94 µM) | 0.78 (≈ 1.47 µM) | 0.78 (≈ 1.47 µM) | 25 (≈ 47 µM) | 12.5 (≈ 23.5 µM) | 6.25 (≈ 11.8 µM) | 6.25 (≈ 11.8 µM) |  |  |  |  |  |  | 
